Measurements as given in ChEMBL document CHEMBL1142148, “Antibiotic susceptibility profile of bifidobacteria as affected by oxgall, acid, and hydrogen peroxide stress” (2007).
Converted amounts (≈) assume the structure as drawn.

How the values were obtained:
[1] = system: Bifidobacterium longum; assay: Antimicrobial activity against Bifidobacterium longum P/N 601377; assay type: functional
Procedure, shortened: (§1)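 Broth microdilution in MRS plus 0.05% L-cysteine-HCl. Mid-log culture adjusted to OD650 0.1, giving about 2.5 × 10^4 to 5.0 × 10^4 CFU/well, then added to twofold serial dilutions of agent. Plates incubated anaerobically at 37°C for 18 h and read at OD650. MIC is the lowest concentration matching the uninoculated blank OD, taken as the median of four repeats.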

[2] = system: Bifidobacterium animalis; assay: Antimicrobial activity against Bifidobacterium animalis ATCC 27536; assay type: functional; procedure, shortened: as §1
[3] = system: Bifidobacterium longum; assay: Antimicrobial activity against 90 mins oxgall-stressed Bifidobacterium longum ATCC 15708 after 18 hrs; assay type: functional
Procedure, shortened: (§2)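 Cells pelleted from mid-log MRS culture and resuspended in MRS (initial pH 6.5) with 0.3% (wt/vol) oxgall for 90 min anaerobically at 37°C. They were then regrown in MRS pH 6.5 for 24 h (footnote: 18 h) anaerobically and tested for MIC by the same broth microdilution assay. Median of four repetitions.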

[4] = system: Bifidobacterium longum; assay: Antimicrobial activity against 90 mins hydrogen peroxide-stressed Bifidobacterium longum P/N 601377 after 18 hrs; assay type: functional
Procedure, shortened: (§3)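 Stress applied for 90 min at 37°C under anaerobic conditions, using MRS (initial pH 6.5) containing H2O2 at each strain's own inhibitory concentration. The H2O2 level was set beforehand by microplate tolerance testing. Challenged cells were regrown in MRS for 24 h (footnote: 18 h) before MIC testing by broth microdilution. Median of four repetitions.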

[5] = system: Bifidobacterium animalis; assay: Antimicrobial activity against 90 mins oxgall-stressed Bifidobacterium animalis ATCC 27536 after 18 hrs; assay type: functional; procedure, shortened: as §2
[6] = system: Bifidobacterium thermophilum; assay: Antimicrobial activity against 90 mins hydrogen peroxide-stressed Bifidobacterium thermophilum ATCC 25866 after 18 hrs; assay type: functional; procedure, shortened: as §3
[7] = Antimicrobial activity against 60 min 1 M HCl-stressed Bifidobacterium infantis ATCC 15697 after 18 hrs; assay type: functional, Bifidobacterium longum subsp. infantis; details: Bifidobacterium longum
Procedure, shortened: (§4)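 Mid-log MRS culture pelleted and resuspended in MRS broth brought to pH 2.0 with 1 M HCl, held anaerobically at 37°C for 60 min, then subcultured in MRS (pH 6.5) for 24 h anaerobically before MIC testing by broth microdilution (as for unstressed cells). Table footnote gives 18 h anaerobic regrowth after the stress. MIC is the median of four repetitions.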

[8] = system: Bifidobacterium bifidum; assay: Antimicrobial activity against 90 mins hydrogen peroxide-stressed Bifidobacterium bifidum R0071 after 18 hrs; assay type: functional; procedure, shortened: as §3
[9] = system: Bifidobacterium pseudolongum; assay: Antimicrobial activity against 60 min 1 M HCl-stressed Bifidobacterium pseudolongum ATCC 25562 after 18 hrs; assay type: functional; procedure, shortened: as §4
[10] = system: Bifidobacterium longum; assay: Antimicrobial activity against 90 mins oxgall-stressed Bifidobacterium longum R0175 after 18 hrs; assay type: functional; procedure, shortened: as §2
[11] = system: Bifidobacterium animalis; assay: Antimicrobial activity against 60 min 1 M HCl-stressed Bifidobacterium animalis ATCC 27536 after 18 hrs; assay type: functional; procedure, shortened: as §4
[12] = system: Bifidobacterium longum; assay: Antimicrobial activity against Bifidobacterium longum R0175; assay type: functional; procedure, shortened: as §1
[13] = system: Bifidobacterium longum; assay: Antimicrobial activity against 90 mins oxgall-stressed Bifidobacterium longum P/N 601377 after 18 hrs; assay type: functional; procedure, shortened: as §2
[14] = system: Bifidobacterium bifidum; assay: Antimicrobial activity against 90 mins oxgall-stressed Bifidobacterium bifidum ATCC 15696 after 18 hrs; assay type: functional; procedure, shortened: as §2
[15] = system: Bifidobacterium thermophilum; assay: Antimicrobial activity against 90 mins oxgall-stressed Bifidobacterium thermophilum ATCC 25866 after 18 hrs; assay type: functional; procedure, shortened: as §2
[16] = system: Bifidobacterium breve; assay: Antimicrobial activity against 60 min 1 M HCl-stressed Bifidobacterium breve ATCC 15700 after 18 hrs; assay type: functional; procedure, shortened: as §4
[17] = system: Bifidobacterium longum; assay: Antimicrobial activity against Bifidobacterium longum ATCC 15708; assay type: functional; procedure, shortened: as §1
[18] = system: Bifidobacterium longum; assay: Antimicrobial activity against 60 min 1 M HCl-stressed Bifidobacterium longum P/N 601377 after 18 hrs; assay type: functional; procedure, shortened: as §4
[19] = system: Bifidobacterium longum; assay: Antimicrobial activity against Bifidobacterium longum ATCC 15707; assay type: functional; procedure, shortened: as §1
[20] = system: Bifidobacterium bifidum; assay: Antimicrobial activity against Bifidobacterium bifidum ATCC 15696; assay type: functional; procedure, shortened: as §1
[21] = system: Bifidobacterium longum; assay: Antimicrobial activity against 90 mins oxgall-stressed Bifidobacterium longum ATCC 15707 after 18 hrs; assay type: functional; procedure, shortened: as §2
[22] = system: Bifidobacterium bifidum; assay: Antimicrobial activity against 60 min 1 M HCl-stressed Bifidobacterium bifidum BB12 after 18 hrs; assay type: functional; procedure, shortened: as §4
[23] = system: Bifidobacterium animalis; assay: Antimicrobial activity against 90 mins hydrogen peroxide-stressed Bifidobacterium animalis ATCC 27536 after 18 hrs; assay type: functional; procedure, shortened: as §3
[24] = system: Bifidobacterium bifidum; assay: Antimicrobial activity against Bifidobacterium bifidum R0071; assay type: functional; procedure, shortened: as §1
[25] = system: Bifidobacterium longum; assay: Antimicrobial activity against 90 mins hydrogen peroxide-stressed Bifidobacterium longum ATCC 15708 after 18 hrs; assay type: functional; procedure, shortened: as §3
[26] = system: Bifidobacterium breve; assay: Antimicrobial activity against 90 mins oxgall-stressed Bifidobacterium breve R0070 after 18 hrs; assay type: functional; procedure, shortened: as §2
[27] = system: Bifidobacterium breve; assay: Antimicrobial activity against 90 mins oxgall-stressed Bifidobacterium breve ATCC 15700 after 18 hrs; assay type: functional; procedure, shortened: as §2
[28] = system: Bifidobacterium pseudolongum; assay: Antimicrobial activity against 90 mins oxgall-stressed Bifidobacterium pseudolongum ATCC 25562 after 18 hrs; assay type: functional; procedure, shortened: as §2
[29] = system: Bifidobacterium bifidum; assay: Antimicrobial activity against 90 mins oxgall-stressed Bifidobacterium bifidum R0071 after 18 hrs; assay type: functional; procedure, shortened: as §2
[30] = system: Bifidobacterium longum; assay: Antimicrobial activity against 90 mins hydrogen peroxide-stressed Bifidobacterium longum R0175 after 18 hrs; assay type: functional; procedure, shortened: as §3
[31] = system: Bifidobacterium longum; assay: Antimicrobial activity against 60 min 1 M HCl-stressed Bifidobacterium longum ATCC 15707 after 18 hrs; assay type: functional; procedure, shortened: as §4
[32] = system: Bifidobacterium longum; assay: Antimicrobial activity against 90 mins hydrogen peroxide-stressed Bifidobacterium longum ATCC 15707 after 18 hrs; assay type: functional; procedure, shortened: as §3
[33] = system: Bifidobacterium bifidum; assay: Antimicrobial activity against Bifidobacterium bifidum BB12; assay type: functional; procedure, shortened: as §1
[34] = system: Bifidobacterium breve; assay: Antimicrobial activity against 90 mins hydrogen peroxide-stressed Bifidobacterium breve R0070 after 18 hrs; assay type: functional; procedure, shortened: as §3
[35] = system: Bifidobacterium bifidum; assay: Antimicrobial activity against 90 mins hydrogen peroxide-stressed Bifidobacterium bifidum BB12 after 18 hrs; assay type: functional; procedure, shortened: as §3
[36] = system: Bifidobacterium pseudolongum; assay: Antimicrobial activity against Bifidobacterium pseudolongum ATCC 25562; assay type: functional; procedure, shortened: as §1
[37] = system: Bifidobacterium breve; assay: Antimicrobial activity against 60 min 1 M HCl-stressed Bifidobacterium breve R0070 after 18 hrs; assay type: functional; procedure, shortened: as §4
[38] = system: Bifidobacterium thermophilum; assay: Antimicrobial activity against 60 min 1 M HCl-stressed Bifidobacterium thermophilum ATCC 25866 after 18 hrs; assay type: functional; procedure, shortened: as §4
[39] = system: Bifidobacterium bifidum; assay: Antimicrobial activity against 60 min 1 M HCl-stressed Bifidobacterium bifidum R0071 after 18 hrs; assay type: functional; procedure, shortened: as §4
[40] = system: Bifidobacterium breve; assay: Antimicrobial activity against Bifidobacterium breve ATCC 15700; assay type: functional; procedure, shortened: as §1
[41] = Antimicrobial activity against 90 mins oxgall-stressed Bifidobacterium infantis ATCC 15697 after 18 hrs; assay type: functional, Bifidobacterium longum subsp. infantis; details: Bifidobacterium longum; procedure, shortened: as §2
[42] = Antimicrobial activity against Bifidobacterium infantis ATCC 15697; assay type: functional, Bifidobacterium longum subsp. infantis; details: Bifidobacterium longum; procedure, shortened: as §1
[43] = system: Bifidobacterium bifidum; assay: Antimicrobial activity against 90 mins oxgall-stressed Bifidobacterium bifidum BB12 after 18 hrs; assay type: functional; procedure, shortened: as §2
[44] = system: Bifidobacterium thermophilum; assay: Antimicrobial activity against Bifidobacterium thermophilum ATCC 25866; assay type: functional; procedure, shortened: as §1
[45] = system: Bifidobacterium breve; assay: Antimicrobial activity against 90 mins hydrogen peroxide-stressed Bifidobacterium breve ATCC 15700 after 18 hrs; assay type: functional; procedure, shortened: as §3
[46] = system: Bifidobacterium longum; assay: Antimicrobial activity against 60 min 1 M HCl-stressed Bifidobacterium longum R0175 after 18 hrs; assay type: functional; procedure, shortened: as §4
[47] = system: Bifidobacterium breve; assay: Antimicrobial activity against Bifidobacterium breve R0070; assay type: functional; procedure, shortened: as §1

MIC [1]: 250 µg/mL (≈ 516 µM)
MIC [2]: 500 µg/mL (≈ 1030 µM)
MIC [3]: 500 µg/mL (≈ 1030 µM)
MIC [4]: 250 µg/mL (≈ 516 µM)
MIC [5]: 500 µg/mL (≈ 1030 µM)
MIC [6]: 500 µg/mL (≈ 1030 µM)
MIC [7]: 500 µg/mL (≈ 1030 µM)
MIC [8]: 500 µg/mL (≈ 1030 µM)
MIC [9]: 250 µg/mL (≈ 516 µM)
MIC [10]: 500 µg/mL (≈ 1030 µM)
MIC [11]: 500 µg/mL (≈ 1030 µM)
MIC [12]: 500 µg/mL (≈ 1030 µM)
MIC [13]: 250 µg/mL (≈ 516 µM)
MIC [14]: 125 µg/mL (≈ 258 µM)
MIC [15]: 500 µg/mL (≈ 1030 µM)
MIC [16]: 500 µg/mL (≈ 1030 µM)
MIC [17]: 500 µg/mL (≈ 1030 µM)
MIC [18]: 250 µg/mL (≈ 516 µM)
MIC [19]: 500 µg/mL (≈ 1030 µM)
MIC [20]: > 500 µg/mL
MIC [21]: 250 µg/mL (≈ 516 µM)
MIC [22]: 250 µg/mL (≈ 516 µM)
MIC [23]: 500 µg/mL (≈ 1030 µM)
MIC [24]: 500 µg/mL (≈ 1030 µM)
MIC [25]: 500 µg/mL (≈ 1030 µM)
MIC [26]: 500 µg/mL (≈ 1030 µM)
MIC [27]: 500 µg/mL (≈ 1030 µM)
MIC [28]: 500 µg/mL (≈ 1030 µM)
MIC [29]: 500 µg/mL (≈ 1030 µM)
MIC [30]: 500 µg/mL (≈ 1030 µM)
MIC [31]: 500 µg/mL (≈ 1030 µM)
MIC [32]: 500 µg/mL (≈ 1030 µM)
MIC [33]: > 500 µg/mL
MIC [34]: 500 µg/mL (≈ 1030 µM)
MIC [35]: 500 µg/mL (≈ 1030 µM)
MIC [36]: > 500 µg/mL
MIC [37]: 500 µg/mL (≈ 1030 µM)
MIC [38]: 500 µg/mL (≈ 1030 µM)
MIC [39]: 0.98 µg/mL (≈ 2.02 µM)
MIC [40]: > 500 µg/mL
MIC [41]: > 500 µg/mL
MIC [42]: > 500 µg/mL
MIC [43]: 500 µg/mL (≈ 1030 µM)
MIC [44]: > 500 µg/mL
MIC [45]: > 500 µg/mL
MIC [46]: 250 µg/mL (≈ 516 µM)
MIC [47]: 500 µg/mL (≈ 1030 µM)
Compound: NC[C@H]1O[C@H](O[C@H]2[C@H](O)[C@@H](O[C@H]3O[C@H](CO)[C@@H](O)[C@H](N)[C@H]3O)[C@H](N)C[C@@H]2N)[C@H](O)[C@@H](O)[C@@H]1O [KANAMYCIN]
